Test results reported in ChEMBL document CHEMBL5055621, “Synthesis and Characterization of the Novel Rodent-Active and CNS-Penetrant P2X7 Receptor Antagonist Lu AF27139” (J Med Chem, 2021).

Columns and labels:
P2X purinoceptor 7 [1] = target: T1, P2X purinoceptor 7 (Rattus norvegicus, UniProt Q64663); assay: Antagonist activity at rat P2X7 receptor expressed in HEK293 cells assessed as inhibition of BzATP-induced calcium-flux measured after 60 mins by FLIPR analysis; type: cell-based
T1 sequence (Q64663 whole entry): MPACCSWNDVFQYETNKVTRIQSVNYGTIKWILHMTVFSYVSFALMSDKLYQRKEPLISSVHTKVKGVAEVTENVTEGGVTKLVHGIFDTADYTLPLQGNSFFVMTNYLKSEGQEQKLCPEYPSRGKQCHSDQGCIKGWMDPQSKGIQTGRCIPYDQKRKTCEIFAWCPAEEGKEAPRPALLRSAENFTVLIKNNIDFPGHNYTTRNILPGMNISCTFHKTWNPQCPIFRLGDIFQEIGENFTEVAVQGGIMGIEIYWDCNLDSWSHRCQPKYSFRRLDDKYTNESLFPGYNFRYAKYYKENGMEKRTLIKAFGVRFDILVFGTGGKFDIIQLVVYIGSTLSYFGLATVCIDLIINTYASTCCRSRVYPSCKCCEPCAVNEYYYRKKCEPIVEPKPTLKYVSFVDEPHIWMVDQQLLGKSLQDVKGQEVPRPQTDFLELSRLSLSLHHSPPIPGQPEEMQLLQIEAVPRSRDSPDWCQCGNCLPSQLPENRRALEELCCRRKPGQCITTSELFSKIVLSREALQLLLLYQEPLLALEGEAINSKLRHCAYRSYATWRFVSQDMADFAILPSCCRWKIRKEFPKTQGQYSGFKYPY
Method in brief: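 Stable rat or mouse P2X7 HEK293 cells in HBSS/20 mM HEPES/2.5 mM probenecid/0.05% BSA, pH 7.4, were loaded with Fluo-4 NW (37 °C 30 min, RT 30 min). After 30 min at RT, calcium fluorescence was read by FLIPR; n ≥ 3.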

P2X purinoceptor 7 [2] = target: T2, P2X purinoceptor 7 (Mus musculus, UniProt Q9Z1M0); assay: Displacement of [3H]-A-804598 from mouse P2X7 receptor expressed in HEK293 cell membrane by in vitro binding assay; type: cell membranes
T2 sequence (Q9Z1M0 whole entry): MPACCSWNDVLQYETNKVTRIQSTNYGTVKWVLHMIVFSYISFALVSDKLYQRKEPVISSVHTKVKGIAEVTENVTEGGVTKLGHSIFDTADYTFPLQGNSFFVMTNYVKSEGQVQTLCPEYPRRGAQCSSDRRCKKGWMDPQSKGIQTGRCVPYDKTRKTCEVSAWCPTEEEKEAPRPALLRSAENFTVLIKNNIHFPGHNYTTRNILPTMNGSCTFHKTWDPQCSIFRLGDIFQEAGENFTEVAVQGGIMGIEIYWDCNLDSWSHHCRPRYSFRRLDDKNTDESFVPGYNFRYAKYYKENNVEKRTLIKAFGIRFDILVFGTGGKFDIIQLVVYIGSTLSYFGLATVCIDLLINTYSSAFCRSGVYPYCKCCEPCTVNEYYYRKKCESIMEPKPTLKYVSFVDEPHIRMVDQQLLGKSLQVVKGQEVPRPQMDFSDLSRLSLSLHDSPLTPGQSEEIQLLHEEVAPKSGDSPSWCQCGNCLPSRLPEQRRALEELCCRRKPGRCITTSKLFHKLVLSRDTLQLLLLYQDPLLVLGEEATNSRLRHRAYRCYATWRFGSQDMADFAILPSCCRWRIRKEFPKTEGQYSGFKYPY

[3] = Inhibition of BzATP-induced current in rat primary microglia cells measured after repeated BzATP treatment at -60 mV at 100 nM by whole cell patch clamp assay relative to control; type: functional
Method in brief: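 Rat primary microglia were whole-cell patch-clamped at −60 mV (external pH 7.4 with 1.8 mM CaCl2; CsCl/EGTA internal pH 7.2). Currents came from 10 s applications of 300 μM BzATP, applied repeatedly. Compound was applied by gravity via capillary for 60 s, and inhibition was taken relative to the control response.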

Cytochrome P450 2C19 = Cytochrome P450 2C19 (Homo sapiens, UniProt P33261); assay: Inhibition of CYP2C19 (unknown origin) upto 25 uM; type: ADME
Cytochrome P450 2C19, sequence (P33261 whole entry): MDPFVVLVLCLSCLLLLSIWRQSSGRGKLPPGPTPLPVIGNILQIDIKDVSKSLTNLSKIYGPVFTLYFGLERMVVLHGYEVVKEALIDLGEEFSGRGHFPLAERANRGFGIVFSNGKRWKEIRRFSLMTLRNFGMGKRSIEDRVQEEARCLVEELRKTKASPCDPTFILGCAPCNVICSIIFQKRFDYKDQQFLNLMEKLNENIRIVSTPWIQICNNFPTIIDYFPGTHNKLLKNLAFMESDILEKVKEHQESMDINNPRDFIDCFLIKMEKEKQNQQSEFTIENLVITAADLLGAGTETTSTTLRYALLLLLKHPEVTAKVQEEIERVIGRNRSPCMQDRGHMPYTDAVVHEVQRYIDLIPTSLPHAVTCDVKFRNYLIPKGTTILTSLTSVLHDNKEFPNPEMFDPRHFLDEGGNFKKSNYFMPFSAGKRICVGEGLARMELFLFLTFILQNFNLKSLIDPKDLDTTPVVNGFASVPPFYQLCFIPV

Cytochrome P450 2B6 = target: T3, Cytochrome P450 2B6 (Homo sapiens, UniProt P20813); assay: Inhibition of CYP2B6 (unknown origin) upto 25 uM; type: ADME
T3 sequence (P20813 whole entry): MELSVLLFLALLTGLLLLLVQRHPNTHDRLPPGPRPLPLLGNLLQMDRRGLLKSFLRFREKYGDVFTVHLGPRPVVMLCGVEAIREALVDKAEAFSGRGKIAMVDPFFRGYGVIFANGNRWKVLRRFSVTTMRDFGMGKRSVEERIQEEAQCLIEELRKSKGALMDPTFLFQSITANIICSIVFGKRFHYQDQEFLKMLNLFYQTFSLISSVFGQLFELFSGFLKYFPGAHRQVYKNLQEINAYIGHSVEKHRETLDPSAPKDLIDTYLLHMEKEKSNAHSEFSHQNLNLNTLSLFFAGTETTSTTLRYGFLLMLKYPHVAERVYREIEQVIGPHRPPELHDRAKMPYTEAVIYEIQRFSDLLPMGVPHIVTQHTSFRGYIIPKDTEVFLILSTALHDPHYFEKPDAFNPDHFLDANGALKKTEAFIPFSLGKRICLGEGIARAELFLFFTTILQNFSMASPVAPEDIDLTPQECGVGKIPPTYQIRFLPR

[4] = Absolute oral bioavailability in rat at 2 mg/kg; type: ADME, organism-based; conditions: in vivo
Method in brief: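 Rats received 1 mg/kg iv or 2 mg/kg po. The plasma concentration–time profile was analysed by a noncompartmental model to give half-life, Cmax, Tmax and absolute oral bioavailability.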

[5] = Free plasma concentration in rat at 1 mg/kg, po after 1 hr by ex vivo equilibrium dialysis; type: ADME, organism-based
Method in brief: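 Male Sprague–Dawley rats were dosed orally at 1–100 mg/kg, and total plasma concentration was measured at 1 and 2 h. This was multiplied by fraction unbound from ex vivo equilibrium dialysis; mean ± SEM, n = 3 animals.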

Rattus norvegicus = assay: Reduction in LPS/BzATP-induced IL-1beta release in icv dosed Sprague-Dawley rat frontal cortex assessed as minimal effective dose pretreated 1 hr before BzATP stimulus; type: functional; conditions: read-out: MED
Method in brief: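 Rats and mice with frontal cortex microdialysis probes and a lateral ventricle cannula received icv LPS (rat 3 μg/5 μL; mouse 0.1 μg/3 μL), and 1 h later oral compound in 20% HP-β-cyclodextrin. BzATP icv (rat 50 μg; mouse 5 μg) followed 1 h later.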

hERG (KCNH2) = hERG (KCNH2) (Homo sapiens, UniProt Q12809); assay: Inhibition of human ERG at 30 uM
hERG (KCNH2), sequence (Q12809 whole entry): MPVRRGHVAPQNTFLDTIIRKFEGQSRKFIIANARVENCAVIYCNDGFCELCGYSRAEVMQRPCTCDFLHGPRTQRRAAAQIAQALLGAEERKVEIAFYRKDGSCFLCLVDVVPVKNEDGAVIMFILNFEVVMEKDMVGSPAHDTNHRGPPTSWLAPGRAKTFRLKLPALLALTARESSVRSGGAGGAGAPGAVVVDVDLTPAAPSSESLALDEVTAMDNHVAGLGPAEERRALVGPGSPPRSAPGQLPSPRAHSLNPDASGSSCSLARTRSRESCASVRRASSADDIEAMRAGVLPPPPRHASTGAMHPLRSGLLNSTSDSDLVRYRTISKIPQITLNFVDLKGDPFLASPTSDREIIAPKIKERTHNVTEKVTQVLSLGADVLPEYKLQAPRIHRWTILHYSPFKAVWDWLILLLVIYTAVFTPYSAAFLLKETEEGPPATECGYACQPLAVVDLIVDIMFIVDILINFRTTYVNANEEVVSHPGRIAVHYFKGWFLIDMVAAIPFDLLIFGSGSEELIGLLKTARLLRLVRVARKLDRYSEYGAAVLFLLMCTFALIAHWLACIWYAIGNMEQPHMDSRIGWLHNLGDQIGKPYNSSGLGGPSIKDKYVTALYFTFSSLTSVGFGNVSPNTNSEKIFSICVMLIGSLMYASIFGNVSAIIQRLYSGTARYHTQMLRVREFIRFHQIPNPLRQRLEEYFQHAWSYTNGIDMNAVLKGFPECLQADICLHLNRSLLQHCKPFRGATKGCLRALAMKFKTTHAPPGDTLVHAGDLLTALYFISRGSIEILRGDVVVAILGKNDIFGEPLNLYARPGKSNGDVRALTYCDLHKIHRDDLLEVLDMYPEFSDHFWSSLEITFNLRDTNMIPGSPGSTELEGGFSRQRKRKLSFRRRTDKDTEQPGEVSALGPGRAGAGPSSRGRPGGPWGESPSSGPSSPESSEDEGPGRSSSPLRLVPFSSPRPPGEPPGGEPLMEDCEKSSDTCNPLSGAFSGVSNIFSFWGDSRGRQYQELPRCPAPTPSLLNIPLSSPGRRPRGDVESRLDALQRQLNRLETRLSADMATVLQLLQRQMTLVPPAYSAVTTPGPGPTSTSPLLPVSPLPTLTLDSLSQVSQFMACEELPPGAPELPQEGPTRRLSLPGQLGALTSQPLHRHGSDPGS
Method in brief: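 hERG channel inhibition was measured at 30 μM.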

Mus musculus = assay: Toxicity in C57BL/6NCrl mouse assessed as histological changes up to 100 mg/kg, po bid by 14 days exploratory toxicology study; type: organism-based; conditions: in vivo, 336 h, time 14 day
Method in brief: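 Exploratory 14-day repeat oral toxicity study in mice with dosing twice daily (bid) up to 100 mg/kg. Endpoints were macroscopic pathology, histology and hematology.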

[6] = Cmax in male rat at 150 mg/kg, po after 7 days; type: ADME, organism-based; set-up: dose 150 mg/kg, time 7 day, route po; conditions: in vivo
in vitro = conditions: human, liver microsomes
[7] = Tmax in female mouse at 100 mg/kg, po administered as single dose; conditions: in vivo

- IC50 (P2X purinoceptor 7 [1]): 2.4 nM
- Ki (P2X purinoceptor 7 [2]): 180 nM
- inhibition (INH) (Cytochrome P450 2C19): Not Active
- inhibition (INH) (Cytochrome P450 2B6): Not Active
- bioavailability [4]: ≥ 100%
- Cp(f) [5]: 0.0224 µM
- Cmax [6]: 39.6 µM
- CLint scaled at 1 h, 1 µM (in vitro): 43.3 mL/min/kg
- Tmax [7]: 1 h
Compound: O=C(NC[C@H](c1ccc(Cl)cc1)N1CCOCC1)c1sc(-c2ncccn2)nc1C(F)(F)F
- inhibition at 0.1 µM [3]: 80%
- minimal effective dose (Rattus norvegicus): 3 mg/kg
- inhibition at 30 µM (hERG (KCNH2)): 44%
- Activity (Mus musculus): Non-Toxic
